Results from different studies.
Lines come from different studies, so protocols differ.
MAPK14: Mitogen-activated protein kinase 14 (MAPK14, Homo sapiens, UniProt Q16539)
MAPK14 T106M: Mitogen-activated protein kinase 14 (MAPK14, Homo sapiens, UniProt Q16539, T106M)

Structure (SMILES) | target | assay | conditions | measurement | value
Nc1ncnc2occ(-c3ccc(NC(=O)Nc4cc(C(F)(F)F)ccc4F)cc3)c12 | MAPK14 | cell-free assay, inhibitor | 20 µM | remaining signal | 0%
COc1cc(/C=C/C(=O)CC(=O)/C=C/c2ccc(O)c(OC)c2)ccc1O | MAPK14 | enzyme activity, inhibitor | 1 µM | activity vs control | 104%
COc1cc(Nc2cnc(C#N)c(O[C@H](C)CN(C)C)n2)ncc1-c1cnn(C)c1 | MAPK14 | enzyme activity, inhibitor, radiometric | 10 µM | remaining activity | 85%
CC(C)(C)c1nc2c(s1)c1nc(N)ncc1c1ccc(NS(=O)(=O)c3c(F)cccc3F)c(F)c12 | MAPK14 | enzyme activity, inhibitor, radiometric | 1 µM | remaining activity | 96%
O=C(NC[C@@H]1[C@H]2CN(C(=O)OCc3cc(C(F)(F)F)cc(C(F)(F)F)c3)C[C@@H]12)c1ccc2[nH]nnc2c1 | MAPK14 | cell-free assay, competition with immobilised ligand | 1 µM | remaining binding | 100%
Cc1ccc(Nc2nccc(N(C)c3ccc4c(C)n(C)nc4c3)n2)cc1S(N)(=O)=O | MAPK14 | enzyme activity, inhibitor | 0.3 µM | inhibition | 6%
Cc1ccc(NC(=O)c2ccc(C)c(C(F)(F)F)c2)cc1C#Cc1nn(C2CCC(O)CC2)c2ncnc(N)c12 (stereo not shown) | MAPK14 T106M | enzyme activity, inhibitor | 10 µM | remaining activity | 88%
CNC(=O)c1cc(Oc2ccc(NC(=O)Nc3ccc(Cl)c(C(F)(F)F)c3)cc2)ccn1 | MAPK14 T106M | enzyme activity, inhibitor | 10 µM | inhibition | 90%
CN([C@@H]1CCc2c(CC(=O)O)c3cc(S(C)(=O)=O)ccc3n2C1)S(=O)(=O)c1ccc(F)cc1 | MAPK14 | cell-free assay, competition with immobilised ligand | 1 µM | remaining binding | 100%
C#Cc1cccc(Nc2ncnc3cc(OCCOC)c(OCCOC)cc23)c1 | MAPK14 | cell-free assay | 0.5 µM | remaining signal | 95.3%
Cn1c(=O)n(-c2ccc(C(C)(C)C#N)cc2)c2c3cc(-c4cnc5ccccc5c4)ccc3ncc21 | MAPK14 | enzyme activity, inhibitor | 10 µM | remaining activity | 111%
O=C(NCCCC1CCCCC1)c1ccc(CNC(=O)c2cnn(-c3ccccc3)c2C(F)(F)F)cc1 | MAPK14 | cell-free assay, competition with immobilised ligand | 0.1 µM | remaining binding | 100%
CCN(CC)CCNC(=O)c1c(C)[nH]c(/C=C2\C(=O)Nc3ccc(F)cc32)c1C | MAPK14 T106M | enzyme activity, inhibitor | 10 µM | inhibition | 9%
Nc1nc(NC2CCCCC2)sc1C(=O)c1ccccc1 | MAPK14 | enzyme activity, inhibitor | 10 µM | remaining activity | 24%
O=C(NS(=O)(=O)c1ccc(NCC2CCOCC2)c([N+](=O)[O-])c1)c1ccc(N2CCN(Cc3ccc(C(F)(F)F)cc3-c3ccc(Cl)cc3)CC2)cc1Oc1cnc2[nH]ccc2c1 | MAPK14 | cell-free assay, competition with immobilised ligand | 1 µM | remaining binding | 97%
N#Cc1c(NC(=O)c2cccc3ccccc23)sc2c1CCCC2 | MAPK14 | cell-free assay | 0.5 µM | remaining signal | 98.1%
CN(C)C1CCN(CC#Cc2nn(C3CCCC3)c3nc(NCc4ccccc4)ncc23)C1 (stereo not shown) | MAPK14 | enzyme activity, inhibitor, FRET | 10 µM | inhibition | 4%
Cc1noc([C@H]2C[C@@H](c3ccc(C(F)(F)F)cc3)CN(C(=O)N3CCS(=O)(=O)C3)C2)n1 | MAPK14 | cell-free assay, competition with immobilised ligand | 1 µM | remaining binding | 79%
Nc1nc(Nc2ccccc2)sc1C(=O)c1c(F)cccc1F | MAPK14 | enzyme activity, inhibitor | 10 µM | remaining activity | 8%
O=C1Nc2ccc(Cl)cc2C1=Cc1cc(Cl)c(O)c(Cl)c1 | MAPK14 | cell-free assay | 0.5 µM | remaining signal | 74.6%
CC(C)c1ccc(NC(=O)c2cccs2)c(-c2nc3ccccc3[nH]c2=O)c1 | MAPK14 | enzyme activity, inhibitor | 1 µM | activity vs control | 102%
c1ccc(CNc2nc(N3CCOc4ccccc43)nc3c2CCCC3)cc1 | MAPK14 | target engagement in cells, inhibitor, chemoproteomics | 20 mM | inhibition | 6.3%
COc1ccc2c(c1)O[C@@H](c1ccc(OC)c(OC)c1)C[C@H]2NC(=O)C1(c2ccc3c(c2)OC(F)(F)O3)CC1 | MAPK14 | cell-free assay, competition with immobilised ligand | 1 µM | remaining binding | 99%
Cc1cc(NC(=O)c2cccc3cc(-c4cccc5[nH]nc(N)c45)ccc23)ccc1F | MAPK14 T106M | enzyme activity, inhibitor | 0.1 µM | activity vs control | 96%
Cc1cc(NC(=O)c2cccc(S(F)(F)(F)(F)F)c2)cc(-n2ccn3nc(-c4cccnc4)cc23)c1 | MAPK14 | cell-free assay, competition with immobilised ligand | 1 µM | remaining binding | 100%
Cc1sc(C(=O)NC2COC2)cc1-n1cc(NC(=O)Nc2c(F)cccc2Cl)cn1 | MAPK14 | enzyme activity, inhibitor | 10 µM | remaining activity | 93.2%
O=C1NC(c2ccccn2)Sc2ccccc21 (stereo not shown) | MAPK14 | cell-free assay, competition with immobilised ligand | 1 µM | remaining binding | 81%
Cc1cnc(NC2CCOCC2)nc1-n1cnc(C(=O)NC(CN)c2cc(F)cc(Cl)c2)c1 (stereo not shown) | MAPK14 T106M | enzyme activity, inhibitor, radiometric | 1 µM | remaining activity | 55%
